According to the array DNA melting data of Ke et al. (doi:10.1101/2024.01.08.574731):

Tests used:
[1] = folding enthalpy; higher = less favourable; fluorescence melt of hairpins on a sequencing array, two-state fit; details: sodium 0.088 M
Summary of the method: (§1)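 Melting temperature and folding enthalpy were derived from bootstrapped two-state fits. The fitted temperatures were raised by 9.35 °C to agree with UV melts, and four replicates were combined by inverse variance. The underlying data were Cy3 fluorescence images of library hairpins, with annealed Cy3 and quencher oligos, on a sequenced MiSeq flow cell in 50 mM Na-HEPES pH 8.0, 25 mM NaCl, taken in 2.5 °C steps up to 60 °C, normalised to pre-quench Cy3 and to control constructs.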

[2] = melting temperature; fluorescence melt of hairpins on a sequencing array, two-state fit, raised by 9.35 °C to match UV melts; details: sodium 0.088 M
Summary of the method: as §1

Row | Sequence | folding enthalpy [1] [kcal/mol] | Tm [2] [°C]
1 | GATTCCGGAAACGGAACC (.(((((....))))).) | -13.6 | 40.1
2 | GATTCGCGAAAGCGGATC (((.(((....))).))) | -27.7 | 60.5
3 | GATTGACGAAAGTCGATC (((.(((....))).))) | -29.6 | 54.2
4 | GATTGAGAAATCAATC ((((((....)))))) | -25.9 | 45.5
5 | GATTGCCGAAAGGCATC (((.(((....)))))) | -10.3 | 44.6
6 | GATTGCCGAAAGGCGATC (((.(((....))).))) | -28.4 | 61.9
7 | GATTGCGAAAGCAAGATC ((((((....)))..))) | -14.8 | 50.2
8 | GATTGCGAAAGCACAATC ((((((....)))..))) | -10.8 | 32.7
9 | GATTGCGAAAGCACGATC ((((((....)))..))) | -7.93 | 28.7
10 | GATTTACGAAAGTAATC (((.(((....)))))) | -17.8 | 32
11 | GATTTAGAAATAAATC ((((((....)))))) | -18.8 | 34.4
12 | GATTTCCGAAAGGACATC (((.(((....))).))) | -27.1 | 38
13 | GATTTCGGAAACGAAACC (.(((((....))))).) | -19.6 | 35.8
14 | GATTTGAAAAAATC (((((....))))) | -13.9 | 34
15 | GATTTGCGAAAGCAATC (((.(((....)))))) | -12.6 | 40.3
16 | GATTTTGGAAACAAAACC (.(((((....))))).) | -24.9 | 29.6
17 | GATTTTGGAAACAAAATC (((((((....))))))) | -46.4 | 51.7
18 | GCAAAACCGAAAGGTTGC (((..(((....)))))) | -17.7 | 50
19 | GCAAACCGAAAGGTCTGC (((.(((....))).))) | -29.8 | 49.8
20 | GCAAAGCGAAAGCACTGC (((..((....))..))) | -13.7 | 37.7
21 | GCAAAGCGAAAGCATGGC ((.(.((....)).).)) | -10.3 | 38.3
22 | GCAAAGCGAAAGCATTGC ((((.((....)).)))) | -21.1 | 58.9
23 | GCAAAGCGAAAGCCGTGC (((..((....))..))) | -11.4 | 39.9

Row | Sequence | folding enthalpy [1] [kcal/mol] | Tm [2] [°C]
24 | GCAAAGCGAAAGCCTGGC ((.(.((....)).).)) | -8.7 | 35
25 | GCAAAGCGAAAGCGGTGC (((..((....))..))) | -19.8 | 61.7
26 | GCAAAGCGAAAGCGTCGC ((.(.((....)).).)) | -23.7 | 60.2
27 | GCAAAGCGAAAGCTCAGC ((..(((....)))..)) | -10.8 | 33.6
28 | GCAAAGCGAAAGCTCGGC ((..(((....)))..)) | -16.6 | 36.5
29 | GCAAAGCGAAAGCTGCGC ((..(((....)))..)) | -28.5 | 64.3
30 | GCAAAGCGAAAGCTTAGC ((.((((....)))).)) | -19 | 57.2
31 | GCAAATACGAAAGTATGC (((..(((....)))))) | -21.6 | 38.7
32 | GCAAATGAAAATTTGC ((((((....)))))) | -45.3 | 52.3
33 | GCAAATGGAAACATTTGC (((((((....))))))) | -40.9 | 61.8
34 | GCAACACGAAAGTGATGC (((.(((....))).))) | -38.9 | 59
35 | GCAACACGAAAGTGGTGC (((.(((....))).))) | -32.2 | 68.6
36 | GCAACAGGAAACTGTTAC (.(((((....))))).) | -16.7 | 34
37 | GCAACCCCGAAAGGGTGC (((..(((....)))))) | -19.2 | 55.8
38 | GCAACCGAAAGGTAATGC ((((((....)))..))) | -20.1 | 38.6
39 | GCAACCGAAAGGTGTGC ((((((....))).))) | -23.2 | 52.4
40 | GCAACCGAAAGGTGTTGC ((((((....)))..))) | -19 | 50
41 | GCAACCGGAAACGGTCGC ((.((((....)))).)) | -29.8 | 52.8
42 | GCAACCTCGAAAGAGTGC (((..(((....)))))) | -21.7 | 36.9
43 | GCAACGCGAAAGCATCGC ((.(.((....)).).)) | -13.5 | 39.2
44 | GCAACGCGAAAGCATGGC ((.(.((....)).).)) | -13.1 | 33.8
45 | GCAACGCGAAAGCCGTGC (((..((....))..))) | -14.8 | 49
46 | GCAACGCGAAAGCCTGGC ((.(.((....)).).)) | -6.76 | 30.8

Row | Sequence | folding enthalpy [1] [kcal/mol] | Tm [2] [°C]
47 | GCAACGCGAAAGCGTGC (((.(((....)))))) | -14.2 | 69.1
48 | GCAACGCGAAAGCTATGC (((..((....))..))) | -11.6 | 36.8
49 | GCAACGCGAAAGCTTCGC ((.(.((....)).).)) | -8.73 | 30
50 | GCAACGGGAAACCGCTGC (((.(((....))).))) | -44 | 51.5
51 | GCAACTCGAAAGAGTGC (((.(((....)))))) | -33.5 | 55.8
52 | GCAACTGCGAAAGCATGC (((..(((....)))))) | -13.5 | 40.2
53 | GCAACTGGAAACAGTTGC (((((((....))))))) | -47.5 | 67.1
54 | GCAAGAACGAAAGTTTGC (((..(((....)))))) | -22.5 | 42.7
55 | GCAAGAGGAAACTCTCGC ((.((((....)))).)) | -25.6 | 37.6
56 | GCAAGAGGAAACTCTTGC (((((((....))))))) | -40.5 | 64.9
57 | GCAAGCGAAAGCTCTGC ((((((....))).))) | -20 | 45.9
58 | GCAAGCGGAAACGCCTGC (((.(((....))).))) | -17.1 | 54.2
59 | GCAAGCGGAAACGCTCGC ((.((((....)))).)) | -22.6 | 52.7
60 | GCAAGCTCGAAAGAGTGC (((..(((....)))))) | -16.9 | 36.9
61 | GCAAGGCGAAAGCATAGC ((.(.((....)).).)) | -14.8 | 39.6
62 | GCAAGGCGAAAGCCAGGC ((..(((....)))..)) | -18.8 | 52.2
63 | GCAAGGCGAAAGCGTTGC ((((.((....)).)))) | -33.1 | 67.2
64 | GCAAGGGGAAACCCCTGC (((.(((....))).))) | -27.4 | 51.1
65 | GCAAGGGGAAACCCTCGC ((.((((....)))).)) | -23.4 | 45
66 | GCAAGTGGAAACGCTTGC (((((.(....).))))) | -39.1 | 54.9
67 | GCAAGTTCGAAAGAATGC (((..(((....)))))) | -11.8 | 27.3
68 | GCAATAGGAAACCATTGC (((((.(....).))))) | -28 | 39.2
69 | GCAATCACGAAAGTGTGC (((..(((....)))))) | -19.5 | 39.9

Row | Sequence | folding enthalpy [1] [kcal/mol] | Tm [2] [°C]
70 | GCAATCCGAAAGGACTGC (((.(((....))).))) | -17.6 | 49.8
71 | GCAATCCGAAAGGAGTGC (((.(((....))).))) | -48 | 61.1
72 | GCAATCGAAAGATCTGC ((((((....))).))) | -18 | 35.2
73 | GCAATCGAAAGATTGC ((((((....)))))) | -42.2 | 64
74 | GCAATCGAAAGATTTTGC ((((((....)))..))) | -14.8 | 28.8
75 | GCAATCGGAAACGATCAC (..((((....))))..) | -12 | 25.1
76 | GCAATGCCGAAAGGCTGC (((..(((....)))))) | -15.6 | 49.1
77 | GCAATGCGAAAGCAAGGC ((..(((....)))..)) | -18.7 | 43.7
78 | GCAATGCGAAAGCACGGC ((..(((....)))..)) | -19.9 | 36.3
79 | GCAATGCGAAAGCATGC (((.(((....)))))) | -22.9 | 63
80 | GCAATGCGAAAGCGTGGC ((.(.((....)).).)) | -33.7 | 56.6
81 | GCAATGCGAAAGCTTTGC ((((.((....)).)))) | -39.1 | 63
82 | GCAATGGGAAACCATCAC (..((((....))))..) | -10.7 | 22.8
83 | GCAATGGGAAACCATTAC (.(((((....))))).) | -14.9 | 33.9
84 | GCAATGGGAAACCATTGC (((((((....))))))) | -39.2 | 66.2
85 | GCAATTACGAAAGTATGC (((..(((....)))))) | -20.3 | 31.1
86 | GCAATTCCGAAAGGATGC (((..(((....)))))) | -21.5 | 38
87 | GCAATTCGAAAGAAGTGC (((.(((....))).))) | -34.6 | 52.4
88 | GCACAAGGAAACCTGTGC (((((.(....).))))) | -34 | 50.5
89 | GCACAAGGAAACTTGTAC (.(((((....))))).) | -20.6 | 32.9
90 | GCACAATCGAAAGATTGC (((..(((....)))))) | -10.3 | 34.5
91 | GCACACACGAAAGTGTGC (((..(((....)))))) | -11.6 | 57.7
